Here are results for 29 molecules from ChEMBL document CHEMBL2062433, “Synthesis and antiviral activity of substituted bisaryl amide compounds as novel influenza virus inhibitors” (Eur J Med Chem, 2012).

The term IC50 denotes the concentration that inhibits the measured activity by half.

The nature of data set [1]: Cytotoxicity against MDCK cells incubated for 48 hrs by CPE method. In kind it is cell-based, Canis lupus familiaris. To be noted: dog, read-out: TC50. A digest of the protocol: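 MDCK cells seeded at 2.5 × 10^4 per well and grown 24 h, then exposed to various compound concentrations for 48 h at 37 °C in 5% CO2. Toxicity scored by CPE observation. TC50 calculated by Reed and Muench; values are averages of three independent assays.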

A short description of data set [2]: Selectivity index, ratio of TC50 for MDCK cells to IC50 for Influenza A virus (A/Guangdong-Luohu/219/2006(H1N1)). To be noted: dog, read-out: Selectivity Index. In kind it is toxicity, cell-based. An outline of the steps:
(§1)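 SI is TC50 divided by IC50. TC50 comes from uninfected MDCK cells after 48 h of compound exposure, scored by CPE. IC50 comes from MDCK cells infected with 100 TCID50 and scored for CPE when virus controls reached grade 4. Both values calculated by Reed and Muench.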

Data set [3] relates to Influenza A virus. In words: Antiviral activity against Influenza A virus (A/Guangdong-Luohu/219/2006(H1N1)) infected in MDCK cells assessed as inhibition of virus-induced cytopathic effect. In kind it is functional, organism-based. A digest of the protocol: (§2)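 Confluent MDCK monolayers infected with 100 TCID50 of virus; 2 h adsorption at 37 °C, PBS wash, then maintenance medium at 37 °C with or without serial compound concentrations. CPE scored once virus control wells reached grade 4. IC50 calculated by Reed and Muench; values are averages of three independent assays.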
(In general: Damage to the host cells serves as the signal in cytopathic effect assays.)

The next data set concerns Influenza B virus. In words: Antiviral activity against Influenza B virus (strain B/Jifang/13/97) infected in MDCK cells assessed as inhibition of virus-induced cytopathic effect. In kind it is functional, organism-based.
The nature of data set [4]: Selectivity index, ratio of TC50 for MDCK cells to IC50 for Influenza B virus (strain B/Jifang/13/97). Format: toxicity, cell-based. The note with it: dog, read-out: Selectivity Index.
For data set [5], the system named is Influenza A virus. In words: Antiviral activity against Influenza A virus (A/Tianjin-Jinnan/15/2009(H1N1)) infected in MDCK cells assessed as inhibition of virus-induced cytopathic effect. Format: functional, organism-based. An outline of the steps:
as §2

A short description of data set [6]: Selectivity index, ratio of TC50 for MDCK cells to IC50 for Influenza A virus (A/Tianjin-Jinnan/15/2009(H1N1)). In kind it is toxicity, cell-based. The note with it: dog, read-out: Selectivity Index. An outline of the steps:
as §1

Molecules are shown by their SMILES.

Consider `CCC(=O)Nc1cc(C(=O)Nc2ccccn2)ccc1OC`, for which the CC50 at 48 h in data set [1] is above 669 µM. The selectivity ratio in data set [2] is above 3. The half-maximal inhibitory concentration (IC50) with Influenza A virus [3] amounted to 223 µM.
For `CCC(=O)Nc1cc(C(=O)Nc2nccs2)ccc1OC`, the CC50 at 48 h in data set [1] is above 655 µM. In addition, the IC50 in the data set on Influenza B virus came out at 126 µM; in the data set on Influenza A virus [5], 93.8 µM; with Influenza A virus [3], 35 µM. The selectivity ratio is above 18.7 in data set [2], above 5.2 in data set [4] and 6.9 in data set [6].
For the molecule `CCC(=O)Nc1cc(C(=O)Nc2ccc(Br)cc2)ccc1OC`, the CC50 at 48 h in data set [1] came out at 90.4 µM. The IC50 with Influenza A virus [3] was above 17.6 µM.
On to `COc1cc(NC(=O)C(C)F)cc(C(=O)Nc2ccccc2)c1` (centres undefined), for which the CC50 at 48 h in data set [1] was found to be 491 µM. Besides, in data set [2], the selectivity ratio worked out at 2.3. For the same molecule, the IC50 in the data set with Influenza A virus [3] amounted to 211 µM.
Consider `CC(F)C(=O)Nc1cccc(C(=O)Nc2ccccc2)c1` (centres undefined), for which the CC50 at 48 h in data set [1] was 578 µM. For the same molecule, the selectivity ratio in data set [2] was found to be 4. For the same molecule, the IC50 in the data set with Influenza A virus [3] was 144 µM.
As to `COc1ccc(NC(=O)C(C)F)cc1C(=O)Nc1ccccc1` (centres undefined), in data set [1], the CC50 at 48 h was found to be 272 µM. For the same molecule, the concentration for half-maximal inhibition (IC50) with Influenza A virus [3] is above 70.2 µM.
Regarding `COc1ccc(C(=O)Nc2ccccc2)cc1NC(=O)C(C)F` (centres undefined), in data set [1], the CC50 at 48 h is above 632 µM. In data set [2], the selectivity ratio was above 3. The IC50 in the data set with Influenza A virus [3] is 211 µM.
On to `COc1ccc(C(=O)N(C)c2ccccc2)cc1NC(=O)C(C)C`, for which the CC50 at 48 h in data set [1] is 492 µM. Moreover, the selectivity ratio in data set [2] turned out to be 4.2. In addition, the concentration for half-maximal inhibition (IC50) with Influenza A virus [3] is 117 µM.
Regarding `NC(=O)c1ncn([C@@H]2O[C@H](CO)[C@@H](O)[C@H]2O)n1` [RIBAVIRIN], in data set [1], the CC50 at 48 h stood at 4770 µM. Further, the IC50 in the data set on Influenza B virus amounted to 45.5 µM; in the data set with Influenza A virus [5], 35.3 µM; in the data set on Influenza A virus [3], 8.8 µM. The selectivity ratio in data set [2] came to 542; in data set [4], 104; in data set [6] it was 135.
Consider `CCC(=O)Nc1cc(C(=O)Nc2ccccc2)ccc1OC`, for which, in data set [1], the CC50 at 48 h is above 670 µM. Further, the IC50 is above 224 µM with Influenza B virus, above 224 µM with Influenza A virus [5] and 43 µM in the data set on Influenza A virus [3]. Moreover, in data set [2], the selectivity ratio is above 15.6.
As to `CCC(=O)Nc1cc(C(=O)NC2CCC2)ccc1OC`, the CC50 at 48 h in data set [1] is above 724 µM. In addition, the IC50 is above 241 µM in the data set with Influenza B virus, above 241 µM in the data set with Influenza A virus [5] and 59 µM with Influenza A virus [3]. Besides, in data set [2], the selectivity ratio was above 12.3.
As to `COc1ccc(C(=O)Nc2ccccc2)cc1NC(=O)c1ccccc1`, in data set [1], the CC50 at 48 h is 192 µM. In addition, the IC50 came to 21.4 µM with Influenza B virus, 9.2 µM in the data set on Influenza A virus [5] and 12.5 µM in the data set with Influenza A virus [3]. Also, the selectivity ratio stood at 15.4 in data set [2], 9 in data set [4] and 20.9 in data set [6].
With `CCC(=O)Nc1cc(C(=O)Nc2ccccc2)ccc1Cl`, the CC50 at 48 h in data set [1] was 530 µM. Besides, the selectivity ratio in data set [2] worked out at 3.5. Also, the IC50 with Influenza A virus [3] was 153 µM.
With `CCC(=O)Nc1cc(C(=O)Nc2cccc(Cl)c2)ccc1OC`, in data set [1], the CC50 at 48 h is 602 µM. Further, the IC50 in the data set on Influenza A virus [3] was above 66.9 µM.
Consider `COc1ccc(C(=O)Nc2ccccc2)cc1NC(=O)C(C)Cl` (centres undefined), for which, in data set [1], the CC50 at 48 h came to 200 µM. The half-inhibitory concentration (IC50) was above 22.3 µM in the data set with Influenza B virus, above 22.3 µM in the data set with Influenza A virus [5] and 17.3 µM in the data set with Influenza A virus [3]. In addition, the selectivity ratio in data set [2] stood at 11.6.
On to `CCC(=O)Oc1cc(C(=O)Nc2ccccc2)ccc1OC`, for which the CC50 at 48 h in data set [1] came out at 518 µM. Also, in data set [2], the selectivity ratio turned out to be 3. Besides, the IC50 with Influenza A virus [3] came to 173 µM.
`CCC(=O)Nc1cc(S(=O)(=O)Nc2ccccc2)ccc1OC`: the CC50 at 48 h in data set [1] is above 599 µM. Further, the IC50 is above 66.7 µM in the data set on Influenza B virus, above 66.7 µM with Influenza A virus [5] and 48.4 µM in the data set on Influenza A virus [3]. For the same molecule, in data set [2], the selectivity ratio is above 12.4.
As to `CCC(=O)Nc1cc(C(=O)Nc2ccc(C)cc2)ccc1OC`, in data set [1], the CC50 at 48 h turned out to be 162 µM. In addition, the values for the IC50 in the data set on Influenza B virus, in the data set on Influenza A virus [5] and in the data set with Influenza A virus [3] were above 23.7 µM, above 23.7 µM and 23.7 µM, respectively. In addition, the selectivity ratio in data set [2] worked out at 6.8.
In the case of `CCC(=O)Nc1cc(C(=O)Oc2ccccc2)ccc1OC`, in data set [1], the CC50 at 48 h worked out at 464 µM. The selectivity ratio in data set [2] was found to be 2.1. In the data set with Influenza A virus [3], the IC50 is 223 µM.
For `CCOC(=O)C1=C[C@@H](OC(CC)CC)[C@H](NC(C)=O)[C@@H](N)C1` [OSELTAMIVIR], the CC50 at 48 h in data set [1] was found to be 3070 µM. Further, the selectivity ratio in data set [2] was 1540. The IC50 in the data set with Influenza A virus [5] was above 2440 µM; in the data set with Influenza A virus [3], 2 µM.
Take `COc1c(NC(=O)C(C)F)cccc1C(=O)Nc1ccccc1` (centres undefined): in data set [1], the CC50 at 48 h was above 632 µM. In the data set with Influenza A virus [3], the IC50 was above 211 µM.
Turning to `COc1ccc(C(=O)Nc2ccccc2)cc1NC(C)=O`, the CC50 at 48 h in data set [1] was above 704 µM. Besides, in data set [2], the selectivity ratio is above 6.2. Further, the IC50 in the data set on Influenza A virus [3] was 113 µM.
For `COc1ccc(C(=O)Nc2ccccc2)cc1NC(=O)C1CCCC1`, in data set [1], the CC50 at 48 h worked out at 459 µM. Further, the IC50 was above 65.7 µM with Influenza B virus, above 65.7 µM in the data set with Influenza A virus [5] and 37.9 µM in the data set with Influenza A virus [3]. The selectivity ratio in data set [2] stood at 12.1.
As for `CCC(=O)Nc1cc(C(=O)Nc2cccc(SC)c2)ccc1OC`, the CC50 at 48 h in data set [1] stood at 324 µM. In addition, the IC50 in the data set with Influenza A virus [3] is above 63 µM.
For the molecule `CCC(=O)Nc1cc(NC(=O)c2ccccc2)ccc1OC`, in data set [1], the CC50 at 48 h stood at 387 µM. For the same molecule, in data set [2], the selectivity ratio amounted to 5.2. Besides, the half-maximal inhibitory concentration (IC50) in the data set with Influenza A virus [3] is 74.5 µM.
`CCC(=O)Nc1cc(C(=O)NC2CCCCC2)ccc1OC`: the CC50 at 48 h in data set [1] turned out to be 510 µM. The selectivity ratio in data set [2] is 6.9. In addition, in the data set on Influenza A virus [3], the IC50 amounted to 73 µM.
As to `CCC(=O)Nc1cc(C(=O)Nc2ccc([N+](=O)[O-])cc2)ccc1OC`, in data set [1], the CC50 at 48 h turned out to be 307 µM. For the same molecule, the IC50 in the data set on Influenza B virus was 64.8 µM; with Influenza A virus [5], above 21.6 µM; in the data set on Influenza A virus [3], 26.3 µM. For the same molecule, the selectivity ratio in data set [2] worked out at 11.7; in data set [4], 4.7.
On to `COc1ccc(C(=O)Nc2ccccc2)cc1`, for which, in data set [1], the CC50 at 48 h was above 880 µM. In addition, the 50% inhibitory concentration (IC50) with Influenza A virus [3] is above 293 µM.
For the molecule `CCC(=O)Nc1cc(C(=O)N(C)c2ccccc2)ccc1OC`, in data set [1], the CC50 at 48 h came to 444 µM. The selectivity ratio in data set [2] stood at 4.4. Besides, the IC50 with Influenza A virus [3] worked out at 101 µM.
